We go through five molecules from PMC7221417 (European journal of medicinal chemistry, 2020).

One data set is described as follows: Stability in DMSO. Format: physicochemical. The following applies: for free anastrozole observed in DMSO (1H NMR): 2 mM, 15 min.
The nature of data set [1]: Qualitative solubility in water and organic solvents. Format: physicochemical.
Data set [2] concerns MCF12A cells (non-cancerous breast). Briefly: Sulforhodamine B. Format: cell-based, human.
The subject of data set [3] is H295R cells (adrenocortical carcinoma). The data set is described as follows: Sulforhodamine B. The format is cell-based, human.
In data set [4] the test system is T47D cells (ER+ breast cancer). The data set is described as follows: Sulforhodamine B. The format is cell-based, human. The following applies: for IC50: T47D.
In data set [5] the target is T1, aromatase (CYP19) in H295R cells (Homo sapiens, UniProt P11511).
T1 sequence (P11511 1-503): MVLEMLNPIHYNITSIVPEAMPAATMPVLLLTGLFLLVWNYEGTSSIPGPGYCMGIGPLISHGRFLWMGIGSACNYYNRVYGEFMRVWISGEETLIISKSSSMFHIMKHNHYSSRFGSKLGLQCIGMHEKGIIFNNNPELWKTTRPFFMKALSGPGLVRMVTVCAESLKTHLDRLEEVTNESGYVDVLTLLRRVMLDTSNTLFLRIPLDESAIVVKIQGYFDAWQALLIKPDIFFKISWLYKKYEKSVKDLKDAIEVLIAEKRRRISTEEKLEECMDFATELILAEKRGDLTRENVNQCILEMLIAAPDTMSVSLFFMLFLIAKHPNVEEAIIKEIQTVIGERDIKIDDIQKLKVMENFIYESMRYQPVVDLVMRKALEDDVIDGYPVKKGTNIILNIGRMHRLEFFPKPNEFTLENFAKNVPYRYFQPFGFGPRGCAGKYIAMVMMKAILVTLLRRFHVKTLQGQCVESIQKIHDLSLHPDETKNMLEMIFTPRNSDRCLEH
The data set is described as follows: Tritiated water-release assay of aromatase activity in H295R cells. Format: cell-based. A digest of the protocol: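 H295R cells were seeded at 100,000/well in DMEM/F-12 with Nu Serum and ITS for 24 h, then washed with PBS. They were incubated 1.5 h at 37 °C, 5% CO2, in phenol red-free DMEM/F-12 with 54nM 1β-3H-androstenedione plus test compound at 0.1, 1, 10, 100 nM. Released tritiated water was counted by liquid scintillation. Controls were cell-free blanks and 0.1% DMSO. Data are mean ± SD.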

Data set [6] deals with MCF7 cells (ER+ breast cancer). Briefly: Sulforhodamine B. Format: cell-based, human. The following applies: for Selectivity index (SI): IC50 (MCF12A) / IC50 (MCF7).
Data set [7] has as its system MDA-MB-231 cells (ER- / triple negative breast cancer). The data set is described as follows: Sulforhodamine B. The following applies: for Selectivity index (SI): IC50 (MCF12A) / IC50 (MDA-MB-231). Format: cell-based, human.
The subject of data set [8] is zebrafish (Danio rerio) embryos. The following applies: concentrations far less than its IC50 value in human cancer cells; cited from earlier work.
Data set [9] in a line: Stability in cell culture medium/DMSO. Format: physicochemical. The following applies: 10 μM, full DMEM/F12 medium (max 0.1% DMSO), 37 °C, 1.5 h, HPLC. An outline of the steps: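 Test compound at 10 μM in DMEM/F12 (0.1% DMSO, from DMSO stock) was held 1.5 h at 37 °C. Released ligand was extracted into diethyl ether, then cleaned on silica with acetone. The residue was redissolved in acetone with 100 μM hydrocortisone as external standard. It was run on C18 UHPLC with a 13 min water/acetonitrile gradient at 2 mL/min, with UV detection, and quantified against standard curves. Three replicates.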

The nature of data set [10]: Solubility in culture medium/DMSO and water/DMSO by UV-Vis. The format is physicochemical. An outline of the steps: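 Test compound in phenol red-free DMEM-F12 (0.1% DMSO) at 0.01, 0.1, 1, 5, 10, 20 μM, and in water (max 0.5% DMSO) at 1, 5, 10, 15 μM. Each solution was passed through a 0.2 μm syringe filter, then absorbance at 350–370 nm was read on a plate reader. A linear concentration–absorbance relationship was taken to indicate solubility.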

In data set [11] the test system is zebrafish (Danio rerio) embryos. The data set is described as follows: Zebrafish embryo toxicity assay. Format: in vivo. The following applies: 0.1, 0.5, 1 μM; 24-96 hpf; vs untreated control. A digest of the protocol:
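Wild-type Danio rerio embryos were raised at 28.5 °C. From the 2- or 4-cell stage they were exposed in 5 mL fish medium to test compound at 0.1, 0.5, 1 μM (0.5% DMSO final). Medium was refreshed at 48 h. Mortality, gross morphology and hatching were scored by stereomicroscope every 24 h to 96 hpf, against an untreated control. Triplicates, 60 embryos per treatment from three crosses; mean ± SD.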

Setting [12] is: MCF12A (non-cancerous), 48 h exposure, SRB assay.
[13] abbreviates: H295R, 48 h exposure, SRB assay.
[14] abbreviates: MDA-MB-231, 48 h exposure, SRB assay.

Consider `C1=CCCC=CCC1.CC(C)(C#N)c1cc(Cn2cncn2)cc(C(C)(C)C#N)c1.CC(C)(C#N)c1cc(Cn2cncn2)cc(C(C)(C)C#N)c1.[Cl-].[Cl-].[Ru+2]` [Complex 1, RuCOD(ATZ)2Cl2], for which the “free anastrozole observed in DMSO (1H NMR)” value in the data set “Stability in DMSO” is 25%.
As for `CC(C)(C#N)c1cc(Cn2cncn2)cc(C(C)(C)C#N)c1.CS(C)=O.[Cl-].[Cl-].[Cl-].[Cl-].[Na+].[Ru+3]` [Complex 3, Na[trans-RuCl4ATZ(DMSO)]], the “solubility in water (qualitative)” value in [1] was “soluble in water”.
Consider `CC(C)(C#N)c1cc(Cn2cncn2)cc(C(C)(C)C#N)c1` [anastrozole, reference compound], for which the IC50 (commonly the concentration needed to halve the response being measured) was above 100 µM in [2] (Homo sapiens, MCF-12A, 48 h); above 100 µM in data set [3] (Homo sapiens, NCI-H295R, 48 h); above 100 µM in [4] (Homo sapiens, 48 h); above 100 µM in [6] (Homo sapiens, MCF7, 48 h); above 100 µM in data set [7] (Homo sapiens, MDA-MB-231, 48 h). For the same molecule, in [5] (NCI-H295R, read-out: inhibition of aromatase activity), the inhibition – broadly, the share of the control response that was lost under treatment – at 0.01 µM was around 50%.
`N.N.[Cl][Pt][Cl]` [cisplatin]: in data set [8], the “hatching rate of zebrafish embryos” value is “significant inhibition of hatching rate”. For the same molecule, the IC50 is 42.7 µM in data set [2] (setting [12]); 86.5 µM in data set [3] (setting [13]); above 150 µM in data set [4] (48 h exposure, SRB assay); 20.1 µM in [6] (MCF7, 48 h exposure, SRB assay); 32.4 µM in [7] (setting [14]). The “Selectivity index (SI)” value in [6] is reported as 2.12; in data set [7], 1.32.
In the case of RuCp(PPh3)2(ATZ)BF4 [Complex 2], the “released anastrozole in culture medium” value in [9] is given as 4%. In addition, the “solubility in culture medium” value in data set [10] (full DMEM/F12 medium (0.1% DMSO)) is at least 20 µM. The solubility in water in data set [10] (water (max 0.5% DMSO)) is at least 15 µM. For the same molecule, the half-inhibitory concentration (IC50) in data set [2] (setting [12]) is 0.58 µM; in [3] (setting [13]), 0.63 µM; in data set [4] (48 h exposure, SRB assay), 0.32 µM; in [6] (MCF7, 48 h exposure, SRB assay), 0.5 µM; in [7] (setting [14]) it was 0.39 µM. In addition, the “solubility in organic solvents (qualitative)” value in data set [1] is “soluble in acetone, alcohols and dimethyl sulfoxide (DMSO)”. Besides, in data set [1], the “solubility in water (qualitative)” value is “poorly soluble in water”. Moreover, the “Selectivity index (SI)” value in data set [3] (IC50 (MCF12A) / IC50 (H295R)) is recorded as 0.92; in data set [4] (IC50 (MCF12A) / IC50 (T47D)), 1.81; in data set [6], 1.16; in [7], 1.49. For the same molecule, in [11], the “hatching delay of zebrafish embryos” value is recorded as “no apparent”. In addition, in [11], the “mortality of zebrafish embryos” value was “no apparent”. Moreover, the “phenotype changes of zebrafish embryos” value in [11] is given as “no apparent”. The “free anastrozole observed in DMSO (1H NMR)” value in the data set “Stability in DMSO” is 2%. Also, in the data set “Stability in DMSO” (over 1 h), the “change of UV-Vis absorption spectrum in DMSO” value is “No apparent change”. Besides, the “aromatase inhibitory activity at higher concentrations” value in data set [5] (above 10 nM (tested up to 100 nM), 1.5 h, H295R cells) was “slight aromatase inhibitory activity”. For the same molecule, the “inhibition of aromatase activity” value in data set [5] (up to 10 nM, 1.5 h, H295R cells) is given as “No significant inhibition”.
